Assay outcomes as filed in PubChem.
In the library only some 2.9% were active in any assay of this set; here they are far more common.
SENP7 block – inhibitors of human SENP7 protease. inhibition, % at 5 µM. Q9BQF6. recombinant SENP7, Z-RLRGG-aminoluciferin luminescence, 40 min. 1.5% of 330,000 active. AID 434973;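 active = inhibition above about 50% at the single test dose, limit read from the data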;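 also: plate controls were DMSO with enzyme for no effect and no enzyme buffer wells for full effect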
SENP6 block – SENP6 protease inhibition; 1.8% of 330,000 active; Recombinant SENP6 catalytic domain, aminoluciferin luminescence; inhibition, % at 10 µM;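 active = inhibition above about 50% at the single tested dose, limit read from the data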;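 also: plate controls were DMSO wells with enzyme for no effect and DMSO wells lacking enzyme for full effect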
SENP8 block-1 – blocks the human protease SENP8; inhibition, % at 10 µM; 1.2% of 330,000 active; Q96LD8; AID 2540; purified SENP8, Z-RLRGG-aminoluciferin cleavage, luminescence; in the data active = inhibition above about 50%
Target sequence (Q96LD8 whole entry, looked up): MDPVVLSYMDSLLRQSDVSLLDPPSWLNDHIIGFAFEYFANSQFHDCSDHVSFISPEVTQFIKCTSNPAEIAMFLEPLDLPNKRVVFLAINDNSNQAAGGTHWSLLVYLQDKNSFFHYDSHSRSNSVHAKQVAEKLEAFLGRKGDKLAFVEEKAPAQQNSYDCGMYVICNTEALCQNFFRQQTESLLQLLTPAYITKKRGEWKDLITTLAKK
SENP1 inh – blocks the human SENP1 SUMO protease catalytic domain | 0.21% of 360,000 active | Q9P0U3 | AID 624204 | recombinant SENP1 catalytic domain, CyPet-SUMO1-YPet FRET cleavage | inhibition, % at 10 µM;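 active = inhibition at least 30% at 10 µM, raw YFP signal under a set limit, fluorescence ratio 0.5 to 1.5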;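 also: 0% = enzyme with DMSO and 100% = no enzyme wells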
Target sequence (Q9P0U3 419-644 limits assumed): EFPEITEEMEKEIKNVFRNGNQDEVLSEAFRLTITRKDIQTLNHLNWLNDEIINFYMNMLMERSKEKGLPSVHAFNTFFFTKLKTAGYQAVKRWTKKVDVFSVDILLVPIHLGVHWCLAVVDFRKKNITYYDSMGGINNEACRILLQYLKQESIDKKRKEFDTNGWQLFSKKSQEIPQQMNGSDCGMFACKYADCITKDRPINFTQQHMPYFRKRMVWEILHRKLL
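Material: hSENP1 catalytic domain, recombinant; medium: Tris pH 8 with BME, BSA, NP40 and catalase; compound: single concentration of 10 µM compound, 0.5% DMSO final; technique: FRET read of cyan and yellow fluorescence; timing: 50 min enzyme reaction, room temperature, light-protected; reagent: SFCypet-SUMO1-SFYpet substrate at 25 nM; control set: no-enzyme low, enzyme-DMSO high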
SENP8 block-2 – SENP8 (human) protease inhibition; Q96LD8; recombinant SENP8, Nedd8 substrate fluorescence; inhibition, % at 20 µM; 0.64% of 360,000 active; in the data active = inhibition mostly above about 40%, no sharp cut-off; inactive = mostly below about 27%
HSP90 inh – blocks HSP90-mediated luciferase refolding in reticulocyte lysate; Rabbit reticulocyte lysate, luciferase refolding luminescence, 3 h; inhibition, % at 5.6 µM; 0.91% of 290,000 active; AID 1789;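 active = inhibition above the screen-wide mean plus 3 SD, computed separately per campaign, cut at about 16% in these data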;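 also: 0% = DMSO wells and 100% = 60 µM geldanamycin wells; inhibitors lower the luminescence because luciferase stays unfolded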
SENP8 confirm – confirmation of human SENP8 protease inhibitors. shares compounds with SENP7 block. Recombinant SENP8, Z-RLRGG-aminoluciferin luminescence, 60 min. inhibition, % at 12.5 µM. 40% of 6,200 active;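 active = mean inhibition across replicates above about 50%, limit read from the data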
SENP6 confirm – human SENP6 inhibition, confirmed. recombinant SENP6, Z-RLRGG-aminoluciferin luminescence. shares compounds with SENP7 block. AID 488915. 58% of 6,200 active. inhibition, % at 12.5 µM
SENP7 conf – confirmation of human SENP7 protease inhibitors. shares compounds with SENP7 block. recombinant SENP7, Z-RLRGG-aminoluciferin luminescence, 40 min. inhibition, % at 12.5 µM. 69% of 6,200 active. AID 488917
Casp3 SENP sel – inhibits human caspase-3 in SENP selectivity test; 60% of 6,200 active; shares compounds with SENP7 block; purified caspase-3, Z-DEVD-aminoluciferin luminescence, 60 min; inhibition, % at 12.5 µM;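 active = mean inhibition above about 50%, limit read from the data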;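 also: plate controls were enzyme with DMSO for no effect and wells without caspase-3 for full effect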
Target sequence (P42574 28-227 limits assumed): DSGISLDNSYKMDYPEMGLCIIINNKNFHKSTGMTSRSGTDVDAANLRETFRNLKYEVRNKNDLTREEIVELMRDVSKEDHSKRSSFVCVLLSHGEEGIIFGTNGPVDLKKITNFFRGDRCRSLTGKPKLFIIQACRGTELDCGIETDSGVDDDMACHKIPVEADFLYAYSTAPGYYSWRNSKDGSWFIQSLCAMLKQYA
SENP luc ctr – interferes with luciferase luminescence in SENP counter-screen. inhibition, % at 12.5 µM. Pre-incubated SENP8/Z-RLRGG-aminoluciferin, luciferase luminescence interference. AID 488919. 39% of 6,200 active. shares compounds with SENP7 block;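 active = mean inhibition above about 50% when retested at one dose, limit read from the data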;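 also: plate controls were DMSO wells with completed reaction for no effect and substrate without enzyme for full effect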
An asterisk follows results filed as active; i = inactive; · = not tested or not shown.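 The calls were made as follows, unless noted: active = mean inhibition above about 50% in the one-dose retest (limit read from the data); inactive = the rest.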

SMILES	SENP7 block	SENP6 block	SENP8 block-1	SENP1 inh	SENP8 block-2	HSP90 inh	SENP8 confirm	SENP6 confirm	SENP7 conf	Casp3 SENP sel	SENP luc ctr
COc1ccc(C(=O)CSC(=S)N2CCCCC2)cc1	·	·	·	2	5	·	·	·	·	·	·
COc1cccc(-c2nn(C)c3sc(C(=O)N4CCN(c5ccccn5)CC4)cc23)c1	5	-28	-7	1	-6	3	·	·	·	·	·
Cc1ccnc2ccc(-c3nc4ccccc4o3)cc12	83*	88*	71*	3	i	-3	25	20	58*	40	9
c1cncc(-c2noc(-c3ccc4ccccc4c3)n2)c1	91*	90*	83*	-3	-172	3	56*	69*	94*	75*	19
O=C(CSc1ccc(-c2ccccn2)nn1)c1ccccc1	-9	9	-10	0	33	-3	·	·	·	·	·
CC(=O)N(CCc1ccccc1)c1ccc2c(c1)C1CC2CCN1C(=O)OCc1ccccc1 (stereo not given)	·	·	·	-3	6	·	·	·	·	·	·
O=C(Nc1ccn(Cc2ccccc2F)n1)c1ccc(COc2ccccc2Cl)cc1	-4	-8	-2	2	23	4	·	·	·	·	·
O=C(Nc1ccc(S(=O)(=O)N2CCCCCC2)cc1)c1[nH]ncc1[N+](=O)[O-]	41	75*	75*	1	10	0	-7	72*	90*	65*	78*
Cc1ccc(OCC(=O)NCCNC(=O)c2cccnc2)cc1C	4	-13	-18	1	11	1	·	·	·	·	·
CCOc1ccc(S(=O)(=O)N(C)CC(=O)NCc2ccccn2)cc1Cl	1	21	-6	0	6	0	·	·	·	·	·
O=c1[nH]c(N/N=C\c2ccc(F)cc2)nc2ccccc12	-8	-23	0	-142	-293	-2	·	·	·	·	·
CC(Sc1ccccc1)C(=O)NCC(c1ccco1)N1CCCCC1 (stereo not given)	-4	-20	-1	1	4	·	·	·	·	·	·
CC(=O)Nc1ccc(S(=O)(=O)Nc2ccccc2C(=O)N2CCCCC2)cc1	10	16	6	2	2	-2	·	·	·	·	·
O=S(=O)([N-]c1nc2ccccc2nc1-[n+]1ccc(CCCc2ccccc2)cc1)c1cccs1	-6	-9	-11	-43	18	2	·	·	·	·	·
O=C(CCl)Oc1ccc2occ(C(=O)c3cccs3)c2c1	38	63*	27	1	14	3	32	30	66*	40	30
COc1ccccc1/C=C/c1nc2ccc(OC(C)=O)cc2c(=O)o1	65*	72*	64*	-25	-498	1	13	7	17	14	-1
COc1ccc(CN2CCCCC2C(=O)Nc2ccc(OC)c(OC)c2)cc1OC (stereo not given)	1	4	-8	0	10	-2	·	·	·	·	·
CCOC(=O)c1c(S(=O)(=O)NCC(=O)Nc2ccccc2)c(C)n(C)c1C	73*	-10	-7	4	-18	0	-12	-11	-11	-5	-15
O=C(Nc1cccnc1)c1cc(-c2ccc3c(c2)OCO3)on1	96*	77*	19	0	-58	7	26	28	62*	79*	31
CCCCNc1nc(N)nc(-c2cc(Cl)ccc2O)n1	54*	70*	41	-19	-432	-2	-10	56*	86*	26	6
CC(=O)Nc1ccc(N/C=C/C(=O)c2ccccc2)cc1	55*	70*	50*	-35	-72	0	45	66*	90*	78*	31
COc1ccc(NC(=O)c2sc(NC(=O)COc3ccccc3)nc2C)cc1	0	68*	59*	1	11	-2	-5	54*	96*	82*	26
CCC(=O)Nc1cccc(-c2nc3ccccc3o2)c1	-7	-16	-15	3	-9	8	·	·	·	·	·
Cc1cc(NC(=O)c2ccccc2)ncc1NC(=O)c1ccco1	91*	91*	80*	-12	-2	4	89*	88*	99*	96*	87*
O=C(O)c1ccc(OCc2ccc(C(=O)O)o2)cc1	92*	88*	84*	0	24	-1	87*	88*	99*	55*	71*
SMILES	SENP7 block	SENP6 block	SENP8 block-1	SENP1 inh	SENP8 block-2	HSP90 inh	SENP8 confirm	SENP6 confirm	SENP7 conf	Casp3 SENP sel	SENP luc ctr
CNC(=O)COC(=O)c1ccc(-c2nc3ccccc3s2)s1	97*	97*	93*	-6	-282	3	26	31	51*	52*	32
Nc1ccc2c(c1)C(=O)c1ccc(Cl)cc1-2	·	·	·	-2	23	·	·	·	·	·	·
C(=N\Nc1nc2ccccc2[nH]1)/c1cccs1	62*	86*	59*	-1	-24	-4	57*	54*	67*	52*	65*
O=C1[C@@H]2[C@H](C(=O)N1CC(O)COCc1ccccc1)C1C=C[C@H]2C1 (stereo not given in full)	·	·	·	1	3	·	·	·	·	·	·
O=C(O)c1cccc(NC(=O)c2ccc(COc3ccc(Cl)cc3)cc2)c1	29	70*	53*	2	2	0	44	43	59*	8	15
O=C(/C=C/c1ccc2c(c1)OCCCO2)c1ccccc1O	84*	88*	81*	2	22	0	91*	93*	92*	57*	26
Nc1nc(-c2ccc3c(c2)OCCO3)cs1	3	31	-9	1	9	1	·	·	·	·	·
Cc1ccc(N2C(=O)c3ccccc3C2=O)cc1Cl	51*	35	20	1	19	-1	8	11	3	19	-3
Cc1cc(C(=O)Nc2cccc(C(=O)O)c2)c(C)o1	84*	90*	68*	0	13	5	-8	81*	98*	49	88*
O=C(N/N=C/c1ccc(OC(=O)c2ccccc2Br)cc1)c1ccccn1	71*	-9	-9	3	-1	7	4	3	9	11	6
O=C(NCC1CCCO1)c1ccc(Cl)c(S(=O)(=O)N2CCOCC2)c1 (stereo not given)	8	29	3	0	9	3	·	·	·	·	·
O=C(/C=C/c1ccccc1Br)c1ccc2c(c1)OCO2	92*	94*	91*	2	14	0	72*	74*	64*	60*	54*
COc1ccc(C(=O)Nc2nnc(SCC(=O)Nc3ccc(NC(C)=O)cc3)s2)c(OC)c1	47	22	-4	1	-74	12	·	·	·	·	·
